Measurements published in ChEMBL document CHEMBL1155080, “Alpha2-adrenoreceptors profile modulation. 4. From antagonist to agonist behavior” (J Med Chem, 2008).
The source made the active and inactive calls. The rule behind the calls is not given here.

Columns and labels:
[1] = target: T1, Alpha-2A adrenergic receptor (Homo sapiens) (UniProt P08913); experiment: (§1) Agonist activity at human recombinant adrenergic alpha2A receptor expressed in CHO cells assessed as stimulation of extracellular acidification; type: functional, cell-based
T1 sequence (whole entry): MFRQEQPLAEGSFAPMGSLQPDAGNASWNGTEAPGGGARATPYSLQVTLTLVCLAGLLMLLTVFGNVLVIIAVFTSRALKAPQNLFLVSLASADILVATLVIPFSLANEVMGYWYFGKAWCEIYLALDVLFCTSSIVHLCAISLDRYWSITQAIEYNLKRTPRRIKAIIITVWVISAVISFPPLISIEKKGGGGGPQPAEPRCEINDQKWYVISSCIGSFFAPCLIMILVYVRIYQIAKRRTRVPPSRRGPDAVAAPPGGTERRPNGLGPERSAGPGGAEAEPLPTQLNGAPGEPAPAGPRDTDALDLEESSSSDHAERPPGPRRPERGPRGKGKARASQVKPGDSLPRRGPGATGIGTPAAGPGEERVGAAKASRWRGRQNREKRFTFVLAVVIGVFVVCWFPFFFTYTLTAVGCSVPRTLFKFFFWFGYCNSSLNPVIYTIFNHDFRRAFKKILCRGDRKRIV

[2] = target: T2, Alpha-2C adrenergic receptor (Homo sapiens, UniProt P18825); experiment: Displacement of [3H]RS79948-197 from human recombinant adrenergic Alpha-2C receptor expressed in CHO cells; type: cell-based
T2 sequence (P18825 whole entry): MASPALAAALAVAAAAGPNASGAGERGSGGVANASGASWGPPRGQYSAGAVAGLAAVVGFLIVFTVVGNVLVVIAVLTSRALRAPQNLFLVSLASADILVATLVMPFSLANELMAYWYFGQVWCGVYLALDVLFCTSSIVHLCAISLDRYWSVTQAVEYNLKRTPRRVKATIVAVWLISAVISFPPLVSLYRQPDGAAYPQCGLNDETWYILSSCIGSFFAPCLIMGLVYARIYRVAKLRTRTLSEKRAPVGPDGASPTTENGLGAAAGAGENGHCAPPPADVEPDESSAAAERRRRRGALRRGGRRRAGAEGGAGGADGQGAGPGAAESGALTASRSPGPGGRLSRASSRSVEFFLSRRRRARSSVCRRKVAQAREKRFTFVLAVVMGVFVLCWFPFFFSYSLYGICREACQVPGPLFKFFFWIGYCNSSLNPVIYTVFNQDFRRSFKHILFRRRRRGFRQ
Summary of the method: (§2)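 Competition binding on membranes from CHO cells stably expressing each human α2 subtype (1-3 pmol/mg receptor). Assay in 50 mM potassium phosphate, pH 7.4, with 5-10 µg protein. Eight competitor dilutions, 30 min at room temperature, then vacuum filtration and scintillation counting. IC50 by one-site nonlinear regression, converted with Cheng-Prusoff; mean ± SEM, 3-6 experiments.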

[3] = target: T2, Alpha-2C adrenergic receptor; experiment: (§3) Agonist activity at human recombinant adrenergic Alpha-2C receptor expressed in CHO cells assessed as stimulation of extracellular acidification; type: functional, cell-based
Summary of the method: (§4)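 Cytosensor microphysiometry. Stable CHO cells were seeded at 3 × 10⁵ cells/cup, grown 24 h at 37 °C/5% CO₂, then perfused with bicarbonate-free DMEM at 100 µL/min. Over 90 s pump cycles, pH was read for 20 s. Response is the peak acidification rate minus the mean of three pre-agonist readings. pEC50 is the concentration giving 50% of maximum; mean ± SEM, 3-6 experiments.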

[4] = target: T3, Alpha-2B adrenergic receptor (Homo sapiens) (UniProt P18089); experiment: (§5) Agonist activity at human recombinant adrenergic alpha2B receptor expressed in CHO cells; type: functional, cell-based; summary of the method: as §4
T3 sequence (whole entry): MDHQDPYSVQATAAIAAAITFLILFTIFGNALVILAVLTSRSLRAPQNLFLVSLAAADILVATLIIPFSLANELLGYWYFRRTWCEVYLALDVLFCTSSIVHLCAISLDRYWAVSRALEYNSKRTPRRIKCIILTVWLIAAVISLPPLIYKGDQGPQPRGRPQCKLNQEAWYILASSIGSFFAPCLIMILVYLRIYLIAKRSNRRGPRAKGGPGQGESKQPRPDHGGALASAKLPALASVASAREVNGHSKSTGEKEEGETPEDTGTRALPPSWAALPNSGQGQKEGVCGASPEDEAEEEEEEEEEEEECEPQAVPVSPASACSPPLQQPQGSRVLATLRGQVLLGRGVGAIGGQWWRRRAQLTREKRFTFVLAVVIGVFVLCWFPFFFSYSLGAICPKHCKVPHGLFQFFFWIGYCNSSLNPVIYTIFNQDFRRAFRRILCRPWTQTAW

[5] = target: T4, Alpha-2A adrenergic receptor (Homo sapiens, UniProt P08913); experiment: Displacement of [3H]RS79948-197 from human recombinant adrenergic alpha2A receptor expressed in CHO cells; type: cell-based; summary of the method: as §2
T4 sequence (P08913 whole entry): T1 sequence (whole entry)

[6] = target: T5, Alpha-2B adrenergic receptor (Homo sapiens, UniProt P18089); experiment: Displacement of [3H]RS79948-197 from human recombinant adrenergic alpha2B receptor expressed in CHO cells; type: cell-based; summary of the method: as §2
T5 sequence (P18089 whole entry): T3 sequence (whole entry)

[7] = target: T6, Alpha-2C adrenergic receptor (Homo sapiens) (UniProt P18825); experiment: Intrinsic activity at human recombinant adrenergic Alpha-2C receptor expressed in CHO cells assessed as stimulation of extracellular acidification relative to (-)-noradrenaline; type: cell-based
T6 sequence (whole entry): T2 sequence (P18825 whole entry)
Summary of the method: (§6)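 Acidification rate was measured by Cytosensor microphysiometry in stably transfected CHO cells (3 × 10⁵ cells/cup, bicarbonate-free DMEM perfusion). Each response is the peak rate change minus the pre-agonist baseline. Emax from concentration-response curves is expressed as a fraction of the (-)-noradrenaline maximum, taken as 1; mean ± SEM, 3-6 experiments.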

[8] = target: T3, Alpha-2B adrenergic receptor (Homo sapiens); experiment: Antagonist activity at human recombinant adrenergic alpha2B receptor expressed in CHO cells; type: functional, cell-based
Summary of the method: (§7)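 Clonidine-curve shift measured by Cytosensor microphysiometry of extracellular acidification in CHO cells stably expressing the individual human α2 subtype. Cells were seeded at 3 × 10⁵ cells/cup for 24 h at 37 °C/5% CO₂ and perfused with bicarbonate-free DMEM at 100 µL/min. A control clonidine concentration-response curve was run, then antagonist was applied ≥30 min before a repeat curve. Kb = M/(EC50 ratio − 1), reported as pKb; 3–6 experiments.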

[9] = target: T6, Alpha-2C adrenergic receptor (Homo sapiens); experiment: Antagonist activity at human recombinant adrenergic Alpha-2C receptor expressed in CHO cells; type: functional, cell-based; summary of the method: as §7
[10] = target: T1, Alpha-2A adrenergic receptor (Homo sapiens); experiment: Antagonist activity at human recombinant adrenergic alpha2A receptor expressed in CHO cells; type: functional, cell-based; summary of the method: as §7
[11] = target: T6, Alpha-2C adrenergic receptor (Homo sapiens); experiment: as §3; type: functional, cell-based; summary of the method: as §4
[12] = target: T1, Alpha-2A adrenergic receptor (Homo sapiens); experiment: Intrinsic activity at human recombinant adrenergic alpha2A receptor expressed in CHO cells assessed as stimulation of extracellular acidification relative to (-)-noradrenaline; type: cell-based
Summary of the method: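 Microphysiometry (Cytosensor) of extracellular acidification rate in CHO cells stably expressing human α2A. Cells were seeded at 3 × 10⁵ cells/cup and cultured 24 h at 37 °C, then perfused with bicarbonate-free DMEM at 100 µL/min, with agonist diluted into running medium. Response was taken as the maximum after agonist minus the mean of three pre-agonist readings. Emax is expressed as a fraction of (−)-noradrenaline (=1); 3–6 experiments.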

[13] = target: T4, Alpha-2A adrenergic receptor; experiment: as §1; type: functional, cell-based
[14] = target: T3, Alpha-2B adrenergic receptor (Homo sapiens); experiment: Intrinsic activity at human recombinant adrenergic alpha2B receptor expressed in CHO cells relative to (-)-noradrenaline; type: cell-based; summary of the method: as §6
[15] = target: T5, Alpha-2B adrenergic receptor; experiment: as §5; type: functional, cell-based; summary of the method: as §4

## CCO/N=C/c1ccccc1OC(C)C1=NCCN1 (stereo unspecified)
[1]
  Activity: inactive
[2]
  Ki: 339 nM
[3]
  EC50: 1000 nM
[4]
  Activity: inactive
[5]
  Ki: 417 nM
[6]
  Ki: 447 nM
[7]
  Intrinsic activity: 0.45

## c1ccc(OC(C2=NCCN2)c2ccccc2)cc1 (stereo unspecified)
[8]
  pKb: 6.04
[2]
  Ki: 64.6 nM
[9]
  pKb: 6.9
[5]
  Ki: 93.3 nM
[10]
  pKb: 6.1
[6]
  Ki: 47.9 nM

## c1ccc(-c2ccc3c(c2)OC(C2=NCCN2)CO3)cc1 (stereo unspecified)
[1]
  Activity: inactive
[2]
  Ki: 1260 nM
[11]
  Activity: inactive
[4]
  Activity: inactive
[5]
  Ki: 398 nM
[6]
  Ki: 1000 nM

## CO/N=C/c1ccccc1OC(C)C1=NCCN1 (stereo unspecified)
[1]
  Activity: inactive
[2]
  Ki: 3090 nM
[3]
  EC50: 501 nM
[4]
  Activity: inactive
[5]
  Ki: 661 nM
[6]
  Ki: 1200 nM
[7]
  Intrinsic activity: 0.55

## CC(Oc1ccccc1C1CCCC1)C1=NCCN1 (stereo unspecified)
[12]
  Intrinsic activity: 0.65
[13]
  EC50: 63.1 nM
[14]
  Intrinsic activity: 0.7
[2]
  Ki: 26.9 nM
[3]
  EC50: 10 nM
[15]
  EC50: 501 nM
[5]
  Ki: 50.1 nM
[6]
  Ki: 191 nM
[7]
  Intrinsic activity: 0.75

## CC(Oc1ccccc1)C1=NCCN1 (stereo unspecified)
[8]
  pKb: 6.2
[2]
  Ki: 263 nM
[9]
  pKb: 6.85
[5]
  Ki: 26.9 nM
[10]
  pKb: 7.01
[6]
  Ki: 166 nM

## COC1(C2=NCCN2)COc2c(cccc2-c2ccccc2)O1 (stereo unspecified)
[1]
  Activity: inactive
[14]
  Intrinsic activity: 0.5
[11]
  Activity: inactive
[15]
  EC50: 15800 nM
[5]
  Ki: 257 nM

## c1ccc(-c2cccc3c2OC(C2=NCCN2)CO3)cc1 (stereo unspecified)
[1]
  Activity: inactive
[14]
  Intrinsic activity: 0.45
[2]
  Ki: 692 nM
[3]
  EC50: 3160 nM
[15]
  EC50: 22400 nM
[5]
  Ki: 240 nM
[6]
  Ki: 479 nM
[7]
  Intrinsic activity: 0.4

## c1ccc2c(c1)OCC(C1=NCCN1)O2 (stereo unspecified)
[8]
  pKb: 7.16
[9]
  pKb: 7.92
[10]
  pKb: 7.73

## C=CCc1ccccc1OC(C)C1=NCCN1 (stereo unspecified) [ALLYPHENYLINE]
[1]
  Activity: inactive
[2]
  Ki: 85.1 nM
[3]
  EC50: 50.1 nM
[4]
  Activity: inactive
[10]
  pKb: 7.4
[6]
  Ki: 339 nM
[7]
  Intrinsic activity: 0.9

## CC(Oc1ccccc1/C=N/OCc1ccccc1)C1=NCCN1 (stereo unspecified)
[1]
  Activity: inactive
[14]
  Intrinsic activity: 0.8
[2]
  Ki: 676 nM
[3]
  EC50: 3550 nM
[15]
  EC50: 31600 nM
[5]
  Ki: 214 nM
[6]
  Ki: 871 nM
[7]
  Intrinsic activity: 0.5

## CC(Oc1ccccc1C1CCCCC1)C1=NCCN1 (stereo unspecified)
[12]
  Intrinsic activity: 0.6
[13]
  EC50: 79.4 nM
[14]
  Intrinsic activity: 0.7
[2]
  Ki: 77.6 nM
[3]
  EC50: 20.9 nM
[15]
  EC50: 200 nM
[5]
  Ki: 74.1 nM
[6]
  Ki: 191 nM
[7]
  Intrinsic activity: 0.8

## COC1(C2=NCCN2)COc2cccc(-c3ccccc3)c2O1 (stereo unspecified)
[1]
  Activity: inactive
[2]
  Ki: 245 nM
[11]
  Activity: inactive
[4]
  Activity: inactive
[5]
  Ki: 126 nM
[6]
  Ki: 1070 nM

## CC(Oc1ccccc1/C=N/O)C1=NCCN1 (stereo unspecified)
[12]
  Intrinsic activity: 0.8
[13]
  EC50: 501 nM
[14]
  Intrinsic activity: 0.5
[2]
  Ki: 912 nM
[3]
  EC50: 126 nM
[15]
  EC50: 3980 nM
[5]
  Ki: 288 nM
[6]
  Ki: 708 nM
[7]
  Intrinsic activity: 0.85

## c1ccc(-c2ccccc2OC(C2=NCCN2)c2ccccc2)cc1 (stereo unspecified)
[12]
  Intrinsic activity: 0.45
[13]
  EC50: 1000 nM
[2]
  Ki: 204 nM
[3]
  EC50: 776 nM
[4]
  Activity: inactive
[5]
  Ki: 240 nM
[6]
  Ki: 955 nM
[7]
  Intrinsic activity: 0.7

## COC(C)(Oc1ccccc1-c1ccccc1)C1=NCCN1 (stereo unspecified)
[1]
  Activity: inactive
[11]
  Activity: inactive
[4]
  Activity: inactive

## c1ccc(-c2cccc3c2OCC(C2=NCCN2)O3)cc1 (stereo unspecified)
[1]
  Activity: inactive
[14]
  Intrinsic activity: 0.7
[2]
  Ki: 832 nM
[3]
  EC50: 794 nM
[15]
  EC50: 12600 nM
[5]
  Ki: 724 nM
[6]
  Ki: 1070 nM
[7]
  Intrinsic activity: 0.75

## c1ccc(-c2ccc3c(c2)OCC(C2=NCCN2)O3)cc1 (stereo unspecified)
[1]
  Activity: inactive
[2]
  Ki: 1580 nM
[11]
  Activity: inactive
[4]
  Activity: inactive
[5]
  Ki: 282 nM
[6]
  Ki: 1660 nM
